Measurements published in ChEMBL document CHEMBL4130342, “New semi-synthetic analogs of oleuropein show improved anticancer activity in vitro and in vivo” (Eur J Med Chem, 2017).

Test system: SK-BR-3
Experiment: Antiproliferative activity against human SKBR3 cells after 72 hrs by MTT reduction assay
Assay type: functional, cell-based
Settings: SK-BR-3, 72 h
Procedure, shortened: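 MTT reduction assay; adherent lines left to adhere overnight, suspension lines (HL-60, K562) seeded on the day. […] Incubation was 72 h at 37°C, with MTT added for the last 4 h. OD read at 545 nm (reference 690 nm). IC50 from 100(A0-A)/A0=50; means ± SD of 3 independent experiments.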

`C/C=C1/[C@H](O[C@@H]2O[C@H](COC(C)=O)[C@@H](OC(C)=O)[C@H](OC(C)=O)[C@H]2OC(C)=O)OC=C(C(=O)OC)[C@H]1CC(=O)OCCC(C)C` (stereo in doubt) and `C/C=C1/[C@H](O[C@@H]2O[C@H](COC(C)=O)[C@@H](OC(C)=O)[C@H](OC(C)=O)[C@H]2OC(C)=O)OC=C(C(=O)OC)[C@H]1CC(=O)OCCCC` (stereo in doubt) cannot be ordered by IC50: over 15 µM for the first, over 15 µM for the second.

`C=C(C)CCOC(=O)C[C@@H]1C(C(=O)OC)=CO[C@@H](O[C@@H]2O[C@H](COC(C)=O)[C@@H](OC(C)=O)[C@H](OC(C)=O)[C@H]2OC(C)=O)/C1=C/C` and `C/C=C1/[C@H](O[C@@H]2O[C@H](COC(C)=O)[C@@H](OC(C)=O)[C@H](OC(C)=O)[C@H]2OC(C)=O)OC=C(C(=O)OC)[C@H]1CC(=O)OCC` (stereo in doubt) cannot be ordered by IC50: over 15 µM for the first, over 15 µM for the second.

`C/C=C1/[C@H](O[C@@H]2O[C@H](COC(C)=O)[C@@H](OC(C)=O)[C@H](OC(C)=O)[C@H]2OC(C)=O)OC=C(C(=O)OC)[C@H]1CC(=O)OCCc1ccc(OC)cc1` (stereo in doubt) and `C/C=C1/[C@H](O[C@@H]2O[C@H](COC(C)=O)[C@@H](OC(C)=O)[C@H](OC(C)=O)[C@H]2OC(C)=O)OC=C(C(=O)OC)[C@H]1CC(=O)OCCc1ccc(F)cc1` (stereo in doubt) cannot be ordered by IC50: over 20 µM for the first, over 20 µM for the second.

`C/C=C1/[C@H](O[C@@H]2O[C@H](CO)[C@@H](O)[C@H](O)[C@H]2O)OC=C(C(=O)OC)[C@H]1CC(=O)OCC` (stereo in doubt) and `C/C=C1/[C@H](O[C@@H]2O[C@H](CO)[C@@H](O)[C@H](O)[C@H]2O)OC=C(C(=O)OC)[C@H]1CC(=O)OCCC` (stereo in doubt) cannot be ordered by IC50: over 15 µM for the first, over 15 µM for the second.

`C/C=C1/[C@H](O[C@@H]2O[C@H](COC(C)=O)[C@@H](OC(C)=O)[C@H](OC(C)=O)[C@H]2OC(C)=O)OC=C(C(=O)OC)[C@H]1CC(=O)SCCc1ccccc1` (stereo in doubt) and `C/C=C1/[C@H](O[C@@H]2O[C@H](COC(C)=O)[C@@H](OC(C)=O)[C@H](OC(C)=O)[C@H]2OC(C)=O)OC=C(C(=O)OC)[C@H]1CC(=O)OCc1ccccc1` (stereo in doubt) cannot be ordered by IC50: over 15 µM for the first, over 15 µM for the second.

`C/C=C1/[C@H](O[C@@H]2O[C@H](COC(C)=O)[C@@H](OC(C)=O)[C@H](OC(C)=O)[C@H]2OC(C)=O)OC=C(C(=O)O)[C@H]1CC(=O)O` and `C/C=C1/[C@H](O[C@@H]2O[C@H](COC(C)=O)[C@@H](OC(C)=O)[C@H](OC(C)=O)[C@H]2OC(C)=O)OC=C(C(=O)O)[C@H]1CC(=O)OC` (stereo in doubt) cannot be ordered by IC50: over 20 µM for the first, over 20 µM for the second.

`C/C=C1/[C@H](O[C@@H]2O[C@H](COC(C)=O)[C@@H](OC(C)=O)[C@H](OC(C)=O)[C@H]2OC(C)=O)OC=C(C(=O)OC)[C@H]1CC(=O)OCCc1ccc(OC)c(OC)c1` (stereo in doubt) and `C/C=C1/[C@H](O[C@@H]2O[C@H](COC(C)=O)[C@@H](OC(C)=O)[C@H](OC(C)=O)[C@H]2OC(C)=O)OC=C(C(=O)OC)[C@H]1CC(=O)OCCCc1ccc(OC)c(OC)c1` (stereo in doubt) cannot be ordered by IC50: over 15 µM for the first, over 20 µM for the second.

`C=CCOC(=O)C[C@@H]1C(C(=O)OC)=CO[C@@H](O[C@@H]2O[C@H](COC(C)=O)[C@@H](OC(C)=O)[C@H](OC(C)=O)[C@H]2OC(C)=O)/C1=C/C` (stereo in doubt) and `C#CCOC(=O)C[C@@H]1C(C(=O)OC)=CO[C@@H](O[C@@H]2O[C@H](COC(C)=O)[C@@H](OC(C)=O)[C@H](OC(C)=O)[C@H]2OC(C)=O)/C1=C/C` (stereo in doubt) cannot be ordered by IC50: over 20 µM for the first, over 15 µM for the second.

`C/C=C1/[C@H](O[C@@H]2O[C@H](CO)[C@@H](O)[C@H](O)[C@H]2O)OC=C(C(=O)O)[C@H]1CC(=O)OC` (stereo in doubt) and `C/C=C1/[C@H](O[C@@H]2O[C@H](CO)[C@@H](O)[C@H](O)[C@H]2O)OC=C(C(=O)OC)[C@H]1CC(=O)OC` (stereo in doubt) cannot be ordered by IC50: over 20 µM for the first, over 15 µM for the second.

`C/C=C1/[C@H](O[C@@H]2O[C@H](CO)[C@@H](O)[C@H](O)[C@H]2O)OC=C(C(=O)OC)[C@H]1CC(=O)OCCCc1ccc(OC)c(OC)c1` (stereo in doubt) and `C/C=C1/[C@H](O[C@@H]2O[C@H](CO)[C@@H](O)[C@H](O)[C@H]2O)OC=C(C(=O)OC)[C@H]1CC(=O)OCCc1ccc(OC)c(OC)c1` cannot be ordered by IC50: over 20 µM for the first, over 15 µM for the second.

`C/C=C1/[C@H](O[C@@H]2O[C@H](COC(C)=O)[C@@H](OC(C)=O)[C@H](OC(C)=O)[C@H]2OC(C)=O)OC=C(C(=O)OC)[C@H]1CC(=O)OC` (stereo in doubt) and `C/C=C1/[C@H](O[C@@H]2O[C@H](COC(C)=O)[C@@H](OC(C)=O)[C@H](OC(C)=O)[C@H]2OC(C)=O)OC=C(C(=O)OC)[C@H]1CC(=O)O` cannot be ordered by IC50: over 15 µM for the first, over 15 µM for the second.

`C/C=C1/[C@H](O[C@@H]2O[C@H](COC(C)=O)[C@@H](OC(C)=O)[C@H](OC(C)=O)[C@H]2OC(C)=O)OC=C(C(=O)OC)[C@H]1CC(=O)OCc1ccco1` (stereo in doubt) and `C/C=C1/[C@H](O[C@@H]2O[C@H](COC(C)=O)[C@@H](OC(C)=O)[C@H](OC(C)=O)[C@H]2OC(C)=O)OC=C(C(=O)OC)[C@H]1CC(=O)OCc1ccc2c(c1)OCCO2` (stereo in doubt) cannot be ordered by IC50: over 15 µM for the first, over 15 µM for the second.

`C/C=C1/[C@H](O[C@@H]2O[C@H](CO)[C@@H](O)[C@H](O)[C@H]2O)OC=C(C(=O)OC)[C@H]1CC(=O)OCc1ccccc1` (stereo in doubt) and `C/C=C1/[C@H](O[C@@H]2O[C@H](CO)[C@@H](O)[C@H](O)[C@H]2O)OC=C(C(=O)OC)[C@H]1CC(=O)OCc1ccco1` (stereo in doubt) cannot be ordered by IC50: over 15 µM for the first, over 15 µM for the second.

`C/C=C1/[C@H](O[C@@H]2O[C@H](CO)[C@@H](O)[C@H](O)[C@H]2O)OC=C(C(=O)OC)[C@H]1CC(=O)OCCc1ccc2c(c1)OCCO2` (stereo in doubt) and `C/C=C1/[C@H](O[C@@H]2O[C@H](CO)[C@@H](O)[C@H](O)[C@H]2O)OC=C(C(=O)OC)[C@H]1CC(=O)OCc1ccc2c(c1)OCCO2` (stereo in doubt) cannot be ordered by IC50: over 20 µM for the first, over 15 µM for the second.

`C=C(C)CCOC(=O)C[C@@H]1C(C(=O)OC)=CO[C@@H](O[C@@H]2O[C@H](CO)[C@@H](O)[C@H](O)[C@H]2O)/C1=C/C` (stereo in doubt) and `C/C=C1/[C@H](O[C@@H]2O[C@H](CO)[C@@H](O)[C@H](O)[C@H]2O)OC=C(C(=O)OC)[C@H]1CC(=O)OCCCC` (stereo in doubt) cannot be ordered by IC50: over 15 µM for the first, over 15 µM for the second.

`C/C=C1/[C@H](O[C@@H]2O[C@H](COC(C)=O)[C@@H](OC(C)=O)[C@H](OC(C)=O)[C@H]2OC(C)=O)OC=C(C(=O)OC)[C@H]1CC(=O)OCCc1ccc2c(c1)OCCO2` (stereo in doubt) and `C/C=C1/[C@H](O[C@@H]2O[C@H](COC(C)=O)[C@@H](OC(C)=O)[C@H](OC(C)=O)[C@H]2OC(C)=O)OC=C(C(=O)OC)[C@H]1CC(=O)OCCc1ccc([N+](=O)[O-])cc1` (stereo in doubt) cannot be ordered by IC50: over 15 µM for the first, over 20 µM for the second.

`C/C=C1/[C@H](O[C@@H]2O[C@H](COC(C)=O)[C@@H](OC(C)=O)[C@H](OC(C)=O)[C@H]2OC(C)=O)OC=C(C(=O)OC)[C@H]1CC(=O)OCc1ccc(OC)c(OC)c1` (stereo in doubt) and `C/C=C1/[C@H](O[C@@H]2O[C@H](COC(C)=O)[C@@H](OC(C)=O)[C@H](OC(C)=O)[C@H]2OC(C)=O)OC=C(C(=O)OC)[C@H]1CC(=O)SCCC` (stereo in doubt) cannot be ordered by IC50: over 15 µM for the first, over 15 µM for the second.

`C#CCOC(=O)C[C@@H]1C(C(=O)OC)=CO[C@@H](O[C@@H]2O[C@H](CO)[C@@H](O)[C@H](O)[C@H]2O)/C1=C/C` (stereo in doubt) and `C/C=C1/[C@H](O[C@@H]2O[C@H](CO)[C@@H](O)[C@H](O)[C@H]2O)OC=C(C(=O)OC)[C@H]1CC(=O)O` cannot be ordered by IC50: over 15 µM for the first, over 15 µM for the second.

`C/C=C1/[C@H](O[C@@H]2O[C@H](CO)[C@@H](O)[C@H](O)[C@H]2O)OC=C(C(=O)OC)[C@H]1CC(=O)OCCc1ccc(F)cc1` (stereo in doubt) and `C/C=C1/[C@H](O[C@@H]2O[C@H](CO)[C@@H](O)[C@H](O)[C@H]2O)OC=C(C(=O)OC)[C@H]1CC(=O)OCCc1ccc(O)cc1` [LIGSTROSIDE] cannot be ordered by IC50: over 20 µM for the first, over 20 µM for the second.

`C/C=C1/[C@H](O[C@@H]2O[C@H](COC(C)=O)[C@@H](OC(C)=O)[C@H](OC(C)=O)[C@H]2OC(C)=O)OC=C(C(=O)OC)[C@H]1CC(=O)OCCC1CCCCC1` and `C/C=C1/[C@H](O[C@@H]2O[C@H](COC(C)=O)[C@@H](OC(C)=O)[C@H](OC(C)=O)[C@H]2OC(C)=O)OC=C(C(=O)O)[C@H]1CC(=O)OCCCCCCCCCCCCCCCC` cannot be ordered by IC50: over 15 µM for the first, over 20 µM for the second.

`C/C=C1/[C@H](O[C@@H]2O[C@H](CO)[C@@H](O)[C@H](O)[C@H]2O)OC=C(C(=O)OC)[C@H]1CC(=O)OCc1ccc(OC)c(OC)c1` (stereo in doubt) and `C/C=C1/[C@H](O[C@@H]2O[C@H](CO)[C@@H](O)[C@H](O)[C@H]2O)OC=C(C(=O)OC)[C@H]1CC(=O)OCCc1ccc(OC)cc1` (stereo in doubt) cannot be ordered by IC50: over 15 µM for the first, over 20 µM for the second.

`OCCc1ccc(O)c(O)c1` [HYDROXYTYROSOL] and `C/C=C1/[C@H](O[C@@H]2O[C@H](CO)[C@@H](O)[C@H](O)[C@H]2O)OC=C(C(=O)OC)[C@H]1CC(=O)OCCc1ccc([N+](=O)[O-])cc1` (stereo in doubt) cannot be ordered by IC50: 201 µM for the first, over 20 µM for the second.

Compound `C/C=C1/[C@H](O[C@@H]2O[C@H](CO)[C@@H](O)[C@H](O)[C@H]2O)OC=C(C(=O)OC)[C@H]1CC(=O)NCCC` (stereo in doubt) has an IC50 of over 20 µM.
